MIC and IC50 data for 16 molecules are collected here from ChEMBL document CHEMBL1134493, “2-(2-Oxo-1,4-dihydro-2H-quinazolin-3-yl)- and 2-(2,2-dioxo-1,4-dihydro-2H-2lambda6-benzo[1,2,6]thiadiazin-3-yl)-N-hydroxy-acetamides as potent and selective peptide deformylase inhibitors” (J Med Chem, 2001).

≈ marks a conversion by molar mass, not a printed value. Bounds are passed on as bounds.

One experiment has as its system Escherichia coli. The experiment can be described thus: In vitro antibacterial activity against Escherichia coli. Type of experiment: functional. The method in brief:
(§1)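 Broth microdilution MIC per NCCLS guidelines; strains from in-house collection (ATCC and hospital isolates) stored at -80 °C; E. coli tested as permeable outer-membrane mutant DC2. MIC taken as lowest concentration preventing visible growth after 18 to 24 h at 37 °C.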

Another experiment has as its system Haemophilus influenzae. The experiment can be described thus: In vitro antibacterial activity against Haemophilus influenzae 11. In kind it is functional. The method in brief:
as §1

For the next experiment, the system named is Moraxella catarrhalis. The experiment can be described thus: In vitro antibacterial activity against Moraxella catarrhalis RA21. Type of experiment: functional. In a few lines:
as §1

In a further experiment the target is T1, Peptide deformylase (Escherichia coli, UniProt Q9JN24).
T1 sequence (Q9JN24 whole entry): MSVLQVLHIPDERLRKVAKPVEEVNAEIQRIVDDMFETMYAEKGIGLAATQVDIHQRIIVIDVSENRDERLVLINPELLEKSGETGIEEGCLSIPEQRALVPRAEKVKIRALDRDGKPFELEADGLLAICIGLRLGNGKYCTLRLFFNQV
The experiment can be described thus: Inhibition of the isolated native Escherichia coli peptide deformylase (PDF).

For experiment [1], the target named is Angiotensin-converting enzyme (Homo sapiens, UniProt P12821). The experiment can be described thus: Inhibition against angiotensin I converting enzyme.
Experiment [2] addresses T2, Endothelin-converting enzyme 1 (Homo sapiens, UniProt P42892).
T2 sequence (P42892 whole entry): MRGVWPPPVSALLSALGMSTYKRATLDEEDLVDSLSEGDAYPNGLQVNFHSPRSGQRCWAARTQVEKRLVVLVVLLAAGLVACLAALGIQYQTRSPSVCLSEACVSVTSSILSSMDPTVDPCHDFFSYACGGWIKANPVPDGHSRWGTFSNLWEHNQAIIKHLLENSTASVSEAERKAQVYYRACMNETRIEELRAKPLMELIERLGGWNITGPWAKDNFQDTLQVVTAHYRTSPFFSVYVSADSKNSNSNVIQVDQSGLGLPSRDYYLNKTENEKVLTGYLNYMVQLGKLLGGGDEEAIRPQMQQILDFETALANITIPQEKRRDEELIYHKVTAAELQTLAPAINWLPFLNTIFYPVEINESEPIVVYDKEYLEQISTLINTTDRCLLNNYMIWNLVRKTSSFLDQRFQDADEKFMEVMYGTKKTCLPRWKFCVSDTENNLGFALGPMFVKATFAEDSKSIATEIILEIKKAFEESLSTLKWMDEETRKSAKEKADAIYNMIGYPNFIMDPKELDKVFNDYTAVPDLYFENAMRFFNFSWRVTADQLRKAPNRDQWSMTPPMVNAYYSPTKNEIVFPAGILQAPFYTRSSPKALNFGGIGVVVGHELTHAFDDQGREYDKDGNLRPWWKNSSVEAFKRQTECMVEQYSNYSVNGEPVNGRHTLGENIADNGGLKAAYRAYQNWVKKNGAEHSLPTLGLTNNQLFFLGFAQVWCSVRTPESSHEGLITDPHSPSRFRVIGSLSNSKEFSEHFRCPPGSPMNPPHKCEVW
The experiment can be described thus: Inhibition against endothelin-converting enzyme.

In another experiment the target is Neprilysin (Homo sapiens, UniProt P08473). The experiment can be described thus: Inhibition against neutral endopeptidase.
The target in experiment [3] is Macrophage metalloelastase (Homo sapiens, UniProt P39900). The experiment can be described thus: Inhibition of human macrophage elastase, matrix metalloprotease-12 (MMP-12).
The next experiment has as its target Collagenase 3 (Homo sapiens, UniProt P45452). The experiment can be described thus: Inhibition of Collagenase-3, matrix metalloprotease-13 (MMP-13).

Chain of Angiotensin-converting enzyme (P12821 whole entry): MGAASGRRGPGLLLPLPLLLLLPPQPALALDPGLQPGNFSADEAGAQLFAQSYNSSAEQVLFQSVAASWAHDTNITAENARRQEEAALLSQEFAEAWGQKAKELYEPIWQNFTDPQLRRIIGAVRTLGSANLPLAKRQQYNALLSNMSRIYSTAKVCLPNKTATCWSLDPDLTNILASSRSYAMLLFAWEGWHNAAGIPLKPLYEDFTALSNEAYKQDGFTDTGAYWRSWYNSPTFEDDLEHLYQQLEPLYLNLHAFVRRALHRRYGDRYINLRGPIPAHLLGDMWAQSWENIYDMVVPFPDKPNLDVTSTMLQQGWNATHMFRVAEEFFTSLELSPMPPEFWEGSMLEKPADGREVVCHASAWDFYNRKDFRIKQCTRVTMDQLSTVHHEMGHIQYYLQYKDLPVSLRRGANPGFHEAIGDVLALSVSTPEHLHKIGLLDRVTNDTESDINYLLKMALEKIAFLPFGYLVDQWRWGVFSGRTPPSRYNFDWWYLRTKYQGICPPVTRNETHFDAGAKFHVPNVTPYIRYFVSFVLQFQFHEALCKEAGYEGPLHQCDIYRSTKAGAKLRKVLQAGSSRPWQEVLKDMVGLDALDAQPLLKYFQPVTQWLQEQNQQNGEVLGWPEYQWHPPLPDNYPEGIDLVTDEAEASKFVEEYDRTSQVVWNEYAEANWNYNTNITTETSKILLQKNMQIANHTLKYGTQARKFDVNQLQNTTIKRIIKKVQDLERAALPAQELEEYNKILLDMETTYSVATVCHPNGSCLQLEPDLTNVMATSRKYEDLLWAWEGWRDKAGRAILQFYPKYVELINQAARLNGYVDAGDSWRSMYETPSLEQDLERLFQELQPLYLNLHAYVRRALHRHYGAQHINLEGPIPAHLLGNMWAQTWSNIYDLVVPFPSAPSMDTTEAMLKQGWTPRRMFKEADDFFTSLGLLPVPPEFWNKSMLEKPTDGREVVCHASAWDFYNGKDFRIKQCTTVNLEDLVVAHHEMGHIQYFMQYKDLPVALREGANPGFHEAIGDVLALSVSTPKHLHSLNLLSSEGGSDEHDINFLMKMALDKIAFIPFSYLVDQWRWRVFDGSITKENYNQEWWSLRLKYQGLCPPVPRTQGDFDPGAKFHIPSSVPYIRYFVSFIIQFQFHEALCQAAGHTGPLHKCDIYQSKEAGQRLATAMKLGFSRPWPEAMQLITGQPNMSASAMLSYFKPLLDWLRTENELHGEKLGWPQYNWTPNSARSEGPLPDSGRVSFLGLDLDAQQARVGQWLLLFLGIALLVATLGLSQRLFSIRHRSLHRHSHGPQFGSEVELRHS
Chain of Neprilysin (P08473 whole entry): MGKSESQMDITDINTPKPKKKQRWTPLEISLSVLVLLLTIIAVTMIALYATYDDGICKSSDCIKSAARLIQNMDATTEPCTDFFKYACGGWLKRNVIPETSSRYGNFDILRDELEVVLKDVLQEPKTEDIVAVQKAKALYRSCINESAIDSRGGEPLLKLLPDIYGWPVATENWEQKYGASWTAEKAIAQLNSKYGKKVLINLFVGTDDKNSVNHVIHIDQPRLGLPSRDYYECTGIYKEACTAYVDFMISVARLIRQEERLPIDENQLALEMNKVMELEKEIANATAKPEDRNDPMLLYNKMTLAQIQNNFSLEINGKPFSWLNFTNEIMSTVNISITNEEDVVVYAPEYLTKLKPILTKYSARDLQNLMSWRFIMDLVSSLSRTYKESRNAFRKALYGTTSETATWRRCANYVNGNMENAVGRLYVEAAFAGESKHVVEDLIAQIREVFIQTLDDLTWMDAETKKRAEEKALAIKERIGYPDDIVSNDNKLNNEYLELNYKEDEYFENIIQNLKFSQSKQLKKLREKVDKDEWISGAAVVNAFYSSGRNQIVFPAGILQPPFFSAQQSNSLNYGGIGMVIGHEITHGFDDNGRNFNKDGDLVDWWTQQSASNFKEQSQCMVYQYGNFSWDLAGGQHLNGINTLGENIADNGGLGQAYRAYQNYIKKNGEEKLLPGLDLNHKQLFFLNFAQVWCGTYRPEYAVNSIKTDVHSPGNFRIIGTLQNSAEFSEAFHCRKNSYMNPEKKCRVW
Chain of Macrophage metalloelastase (P39900 whole entry): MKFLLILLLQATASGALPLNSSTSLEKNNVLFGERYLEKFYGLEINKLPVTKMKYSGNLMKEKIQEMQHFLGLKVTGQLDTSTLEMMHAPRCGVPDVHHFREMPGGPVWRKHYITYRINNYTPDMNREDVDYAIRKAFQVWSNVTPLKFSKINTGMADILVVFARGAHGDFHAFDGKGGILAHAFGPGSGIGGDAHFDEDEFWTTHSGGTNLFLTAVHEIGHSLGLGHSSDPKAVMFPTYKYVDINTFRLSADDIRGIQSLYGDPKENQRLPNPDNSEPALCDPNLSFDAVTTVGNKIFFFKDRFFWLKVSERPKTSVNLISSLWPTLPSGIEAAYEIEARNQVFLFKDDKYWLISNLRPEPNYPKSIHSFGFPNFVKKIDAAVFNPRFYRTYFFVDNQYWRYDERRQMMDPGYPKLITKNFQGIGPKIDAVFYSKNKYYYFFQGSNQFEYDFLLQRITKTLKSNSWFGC

`O=C(CN1Cc2c(Cl)cccc2N(CCCc2ccccc2)S1(=O)=O)NO`: the values for the MIC against Escherichia coli, against Haemophilus influenzae and with Moraxella catarrhalis were > 64 µg/mL, 32 µg/mL (≈ 78.1 µM) and 8 µg/mL (≈ 19.5 µM), respectively.
`O=C(CN1Cc2ccccc2NS1(=O)=O)NO`: the MIC in the experiment on Escherichia coli, in the experiment on Haemophilus influenzae and in the experiment with Moraxella catarrhalis was > 64 µg/mL throughout. For the same molecule, on Peptide deformylase, the IC50 stood at 760 nM.
As to `O=C(CN1Cc2c(Br)cccc2NC1=O)NO`, the MIC with Escherichia coli came to 32 µg/mL (≈ 107 µM); in the experiment on Haemophilus influenzae, 16 µg/mL (≈ 53.3 µM); against Moraxella catarrhalis it was 4 µg/mL (≈ 13.3 µM). This molecule also yielded an IC50 against Peptide deformylase of 49 nM.
Regarding `O=C(CN1Cc2c(Cl)cccc2NC1=O)NO`, the values for the MIC in the experiment on Escherichia coli, with Haemophilus influenzae and in the experiment with Moraxella catarrhalis were 16 µg/mL (≈ 62.6 µM), 8 µg/mL (≈ 31.3 µM) and 2 µg/mL (≈ 7.82 µM), respectively. The half-inhibitory concentration (IC50) in experiment [1] was 90000 nM; in [2] it was > 10000 nM; on Neprilysin, > 100000 nM; at Peptide deformylase, 310 nM; in [3], > 100000 nM; at Collagenase 3, 460 nM.
As for `O=C(CN1Cc2c(Cl)cccc2NS1(=O)=O)NO`, the MIC in the experiment on Escherichia coli is > 64 µg/mL; with Haemophilus influenzae, 16 µg/mL (≈ 54.8 µM); in the experiment with Moraxella catarrhalis, 8 µg/mL (≈ 27.4 µM). Also, the IC50 in [1] was > 100000 nM; in experiment [2] it was > 10000 nM; against Neprilysin, > 100000 nM; at Peptide deformylase, 120 nM; in [3] it was > 100000 nM; on Collagenase 3 it was > 500 nM.
Turning to `O=C(CN1Cc2c(Cl)cccc2N(Cc2ccccc2)S1(=O)=O)NO`, the MIC against Escherichia coli was 64 µg/mL (≈ 168 µM); against Haemophilus influenzae, 32 µg/mL (≈ 83.8 µM); with Moraxella catarrhalis, 8 µg/mL (≈ 21 µM).
On to `O=C(CN1Cc2c(F)cccc2NS1(=O)=O)NO`, for which the MIC against Escherichia coli, against Haemophilus influenzae and in the experiment on Moraxella catarrhalis was > 64 µg/mL each time. In addition, on Peptide deformylase, the 50% inhibitory concentration (IC50) worked out at 870 nM.
For `O=C(CN1Cc2c(cccc2C(F)(F)F)NS1(=O)=O)NO`, the MIC in the experiment with Escherichia coli is > 64 µg/mL; against Haemophilus influenzae, 32 µg/mL (≈ 98.4 µM); in the experiment on Moraxella catarrhalis, 8 µg/mL (≈ 24.6 µM). Besides, at Peptide deformylase, the IC50 was found to be 130 nM.
In the case of `NNC(=O)CN1Cc2c(Cl)cccc2NC1=O`, the MIC in the experiment on Escherichia coli is 50 µg/mL (≈ 196 µM). This molecule also came in with a half-inhibitory concentration (IC50) against Peptide deformylase of 27000 nM.
Take `O=C(CN1Cc2c(Br)cccc2NS1(=O)=O)NO`: the MIC is 32 µg/mL (≈ 95.2 µM) in the experiment on Escherichia coli, > 64 µg/mL in the experiment with Haemophilus influenzae and 4 µg/mL (≈ 11.9 µM) in the experiment on Moraxella catarrhalis. In addition, on Peptide deformylase, the concentration for half-maximal inhibition (IC50) came to 98 nM.
For `CCCCN1c2cccc(Cl)c2CN(CC(=O)NO)S1(=O)=O` the same measures were > 64 µg/mL, 64 µg/mL (≈ 184 µM), 2 µg/mL (≈ 5.75 µM) and 590 nM.
`O=C(CN1Cc2c(F)cccc2NC1=O)NO`: the MIC with Escherichia coli is > 64 µg/mL; in the experiment on Haemophilus influenzae, 64 µg/mL (≈ 268 µM); with Moraxella catarrhalis, 16 µg/mL (≈ 66.9 µM). This molecule also came in with a half-maximal inhibitory concentration (IC50) at Peptide deformylase of 870 nM.
For `O=C(CN1Cc2c(Cl)cccc2N(CC2CC2)S1(=O)=O)NO` the same measures were > 64 µg/mL, 64 µg/mL (≈ 185 µM), 4 µg/mL (≈ 11.6 µM) and 110 nM.
`O=C(CN1Cc2c(cccc2C(F)(F)F)NC1=O)NO`: the MIC in the experiment on Escherichia coli stood at 64 µg/mL (≈ 221 µM); with Haemophilus influenzae it was 64 µg/mL (≈ 221 µM); with Moraxella catarrhalis it was 8 µg/mL (≈ 27.7 µM). The molecule further registered a 50% inhibitory concentration (IC50) at Peptide deformylase of 230 nM.
In the case of `O=C(CN1Cc2c(Br)cccc2N(CC2CC2)S1(=O)=O)NO`, the results for the MIC in the experiment on Escherichia coli, in the experiment on Haemophilus influenzae and in the experiment with Moraxella catarrhalis were 64 µg/mL (≈ 164 µM), 64 µg/mL (≈ 164 µM) and 1 µg/mL (≈ 2.56 µM), respectively.
Take `O=C(CN1Cc2ccccc2NC1=O)NO`: the MIC against Escherichia coli, against Haemophilus influenzae and against Moraxella catarrhalis was > 64 µg/mL each time.

The IC50 is the midpoint of a concentration-inhibition curve. Read a low IC50 as inhibition by little substance.
